Bioassay records as filed in PubChem BioAssay.
MC4R antag cAMP = blocks human MC4R cAMP signaling. MC4R-expressing cells, MTII-stimulated cAMP, LANCE TR-FRET. AID 540295. hit rate 0.48% among 360,000. inhibition, % at 6.5 µM;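 active means inhibition above its plate's cutoff, the mean of tested wells on that plate plus 3 SD, cut at about 29% in these data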
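Material: U2OS-MC4R stable cell line | Reagent: Melanotan II challenge after compound preincubation | Doses: One concentration, 6.5 µM nominal | Incubation: 30-min compound preincubation, 1-h Melanotan II challenge, 1-h detection, room temperature | Signal: TR-FRET cAMP assay | Replicates: One well per compound, no replicates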
HTR2A ag = activates the mouse 5-HT2A serotonin receptor. activation, % at 7.6 µM. CHO-K1 mHTR2A beta-arrestin complementation, luminescence; percent of 30 µM serotonin response. P35363. hit rate 0.66% among 360,000. AID 624169;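 active means activation above a run cutoff, the mean activation of all tested compounds plus 3 SD, cut at about 14% in these data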
TAAR1 agonist = human TAAR1 agonism | Q96RJ0 | CHO RD-HGA16 TAAR1, Fluo-8 calcium fluorescence; vehicle wells 0%, saturating PEA agonist 100% | activation, % at 3 µM | hit rate 0.99% among 360,000;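 active means activation above the mean activation of all test compounds in the run plus 3 SD, cut at about 38% in these data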
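Test system: RD-HGA16 (CHO) cells co-expressing Gα16 and hTAAR1; dosing: one-point dosing at 3 µM (nominal); timing: 17-24 h seeding, 75 min 37 °C dye, 30 min RT; signal: kinetic Fluo-8 calcium fluorescence; read-out basis: % activation relative to PEA EC100 response; controls: DMSO and PEA EC100; replicates: n 1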
MC4R ag barr = agonists of human melanocortin 4 receptor (MC4R) beta-arrestin. P32245. hit rate 0.98% among 360,000. U2OS MC4R beta-arrestin complementation, luminescence; percent of melanotan II response, DMSO zero. activation, % at 8.9 µM;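 active means activation above a per-plate cutoff, the mean activation of sample wells on that plate plus 3 SD, cut at about 8% in these data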
TAAR1 antag = antagonists of human TAAR1 | CHO RD-HGA16 TAAR1, Fluo-8 calcium fluorescence, antagonist | inhibition, % at 3 µM | hit rate 1.5% among 360,000;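 active means inhibition above a per-plate cutoff, the mean inhibition of test compounds on that plate plus 3 SD, cut at about 49% in these data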
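Test system: CHO RD-HGA16 cells bearing hTAAR1 | Reagent: β-PEA, EC80 | Compound dosing: 3 µM, single point | Schedule: Dye loading 75 min at 37 °C, then 30 min room temperature | Signal: Calcium fluorescence with Fluo-8 | Evaluation: Percent inhibition of PEA-evoked calcium signal, max/basal emission ratio | Control set: DMSO-only wells and EC80 β-PEA-stimulated wells | Repeats: Singlicate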
B2AR ag = activates human beta-2 adrenergic receptor causing internalization; P07550; Am2.2-beta2AR cells, FAP receptor internalization, flow cytometry; response, % (no concentration beside the values); hit rate 0.43% among 340,000; AID 504454;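 active means response above a set limit, near 3 SD of response in nonfluorescent compounds, cut at about 42% in these data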
MC4R barr conf = human MC4R beta-arrestin agonism confirmation; AID 602192; U2OS MC4R beta-arrestin recruitment, luminescence; scaled DMSO 0%, Melanotan II 100%; activation, % at 8.9 µM; shares compounds with MC4R ag barr; hit rate 31% among 2,400;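 active means mean activation across replicates above the hit cutoff set in the earlier primary screen, cut at about 8% in these data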
MOR DOR agonist = activates mu-delta opioid heterodimer, MC4R agonist counter-screen. shares compounds with MC4R ag barr. hit rate 5.8% among 2,400. U2OS PathHunter beta-arrestin, beta-gal luminescence; percent of deltorphin B response, DMSO zero. activation, % at 9.2 µM;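 active means mean activation across replicates exceeds the hit threshold derived in the earlier primary screen, cut at about 18% in these data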
Target sequence (P35372 whole entry, looked up): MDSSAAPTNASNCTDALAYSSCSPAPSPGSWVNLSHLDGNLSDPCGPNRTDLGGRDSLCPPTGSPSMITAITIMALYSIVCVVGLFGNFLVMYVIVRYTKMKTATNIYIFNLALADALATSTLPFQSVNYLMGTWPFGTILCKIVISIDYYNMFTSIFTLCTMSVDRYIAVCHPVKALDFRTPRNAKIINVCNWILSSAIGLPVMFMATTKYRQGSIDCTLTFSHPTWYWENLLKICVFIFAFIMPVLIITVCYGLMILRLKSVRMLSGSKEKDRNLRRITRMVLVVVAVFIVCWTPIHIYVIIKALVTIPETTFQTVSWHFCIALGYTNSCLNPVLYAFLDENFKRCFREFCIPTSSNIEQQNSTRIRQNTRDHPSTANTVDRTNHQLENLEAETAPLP
Target sequence (P41143 whole entry, looked up): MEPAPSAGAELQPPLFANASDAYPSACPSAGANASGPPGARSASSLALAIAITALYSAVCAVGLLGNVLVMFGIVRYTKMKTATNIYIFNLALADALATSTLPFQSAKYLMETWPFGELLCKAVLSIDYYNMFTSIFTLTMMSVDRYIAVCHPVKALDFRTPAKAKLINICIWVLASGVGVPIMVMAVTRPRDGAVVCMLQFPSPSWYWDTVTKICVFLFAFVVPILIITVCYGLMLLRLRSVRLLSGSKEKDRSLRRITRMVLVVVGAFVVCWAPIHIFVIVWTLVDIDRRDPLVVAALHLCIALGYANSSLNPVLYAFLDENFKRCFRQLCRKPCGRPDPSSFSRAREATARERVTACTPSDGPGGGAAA
Of the large screens only hits and unclear results are named; the others gave an inactive call (follow-up assays come after a bar, where shown). Most compounds without a hit are left out; they make up all but 4.3% or so of the library.

O=C(NCCn1cc(SCc2ccc(F)cc2)c2ccccc21)c1ccccc1F	none (no result: TAAR1 agonist, TAAR1 antag)
CCn1c(SCC(=O)Nc2ccc(NC(=O)c3ccco3)c(OC)c2)nc2ccccc2c1=O	MC4R ag barr 18 | MC4R barr conf inactive | MOR DOR agonist inactive
CCOCCn1c(CN2CCN(c3ccc(F)cc3)CC2)nc2c1c(=O)n(C)c(=O)n2C	none
Cc1cc2nc(-c3cccc(Br)c3)c(CC3CCCCC3)n2c(C)c1Br	none (no result: MC4R antag cAMP, MC4R ag barr, B2AR ag)
C=CC[C@@H](CC(=O)N[C@@H](CO)Cc1ccccc1)C(=O)N[C@@H](COC(=O)[C@@H](CC=C)CC(=O)OC(C)(C)C)Cc1c[nH]c2ccccc12	MC4R ag barr 14.9 | MC4R barr conf inactive | MOR DOR agonist inactive
COc1ccc(Oc2c(Cl)cnn(-c3ccc(Cl)c(Cl)c3)c2=O)cc1	none
CCOc1ccc2oc(C(=O)OCC(=O)NCc3ccc(OC)cc3)c(C)c2c1	MC4R ag barr 29.7 | MC4R barr conf inactive | MOR DOR agonist inactive
CCCNc1nc(Nc2ccc(C)c(Cl)c2)c2cnn(C)c2n1	none
Cc1c(-c2ccccc2)nc(N)c(C#N)c1-c1ccco1	MC4R ag barr 11.8 | MC4R barr conf inactive | MOR DOR agonist inactive
Cc1cc(C)c(NC(=O)c2cccc3c2C(=O)N(C2CCCCC2)C3)c(C)c1	none (no result: TAAR1 agonist, TAAR1 antag)
O=C(Nc1cc(-c2nc3ccccc3s2)ccc1Cl)c1ccc2c(c1)OCO2	MC4R ag barr 24 | MC4R barr conf 21 | MOR DOR agonist inactive
O=C1OCc2ccc(NS(=O)(=O)c3ccc(C(F)(F)F)cc3)cc21	none
c1cncc(-c2cn(C[C@H]3CC[C@@H]([C@@H]4CC[C@H](Cn5cc(-c6cccnc6)nn5)O4)O3)nn2)c1	none
Cc1ccc2c(c1)C1CN(C)CCC1N2S(=O)(=O)c1ccccc1F (centres undefined)	none
CC1CCC(C(C)C)C(OC(=O)Cn2c(-c3ccc(F)cc3)[n+](C)c3ccccc32)C1 (centres undefined)	MC4R ag barr 17 | MC4R barr conf 16 | MOR DOR agonist inactive
NC(Cc1ccc(C(F)(F)F)cc1)c1csc(NC(=O)Nc2ccccc2Cl)n1 (centres undefined)	MC4R ag barr 15.1 (no result: B2AR ag) | MC4R barr conf 19.0 | MOR DOR agonist inactive
CC(=O)Nc1ccc2c(c1)Cc1ccc(Cl)cc1-2	none
COc1cc(CC(=O)NCCc2ccc(OCc3ccccc3)cc2)c([N+](=O)[O-])cc1OC	MC4R ag barr 12.4 | MC4R barr conf inactive | MOR DOR agonist inactive
CCOc1ccc(C(=O)Nc2ccc(N3CCN(C(=O)c4ccco4)CC3)cc2)cc1Br	MC4R ag barr 14.4 | MC4R barr conf inactive | MOR DOR agonist inactive
COc1ccc(NC(=O)Cn2c(=O)n(CCC(=O)NCC3CCCO3)c(=O)c3cc(OC)c(OC)cc32)cc1 (centres undefined)	none
NC(Cc1ccc(Cl)cc1)c1csc(Nc2ccc(C(=O)c3ccccc3)cc2)n1 (centres undefined)	MC4R ag barr 11.6 (no result: B2AR ag) | MC4R barr conf 17.7 | MOR DOR agonist 19.5
O=C(NCC(O)c1nc2ccccc2[nH]1)c1cc2ccccc2[nH]1 (centres undefined)	none (no result: MC4R antag cAMP, MC4R ag barr, B2AR ag)
Cc1ccc(C(C)C)c(OCc2ccc(C(=O)N/N=C/c3ccc(O)c(O)c3)cc2)c1	MC4R ag barr 20.0 | MC4R barr conf 9.0 | MOR DOR agonist inactive
Cc1cccc(OCc2nnc(NC(=O)Cc3cccs3)s2)c1	MC4R ag barr 34.0 | MC4R barr conf 9.9 | MOR DOR agonist inactive
CCOc1ccc2nc(NC(=S)NCc3ccccc3)sc2c1	MC4R ag barr 18.4 | MC4R barr conf inactive | MOR DOR agonist inactive
CC(=O)c1cccc(NC(=O)c2ccccc2OCc2ccc(F)cc2)c1	MC4R ag barr 13.7 | MC4R barr conf inactive | MOR DOR agonist inactive
CCOCc1c(C(=O)OCC(=O)NCc2ccc(F)cc2)oc2ccccc12	MC4R ag barr 13.9 | MC4R barr conf inactive | MOR DOR agonist inactive
NC(Cc1ccc(C(F)(F)F)cc1)c1csc(Nc2ccc(C(=O)NCc3ccco3)cn2)n1 (centres undefined)	MC4R ag barr 15.8 (no result: B2AR ag) | MC4R barr conf 32.1 | MOR DOR agonist inactive
CC1CCCC(NCC(O)COC(c2ccc(F)cc2)c2ccc(F)cc2)C1C (centres undefined)	MC4R ag barr 18 | MC4R barr conf 16 | MOR DOR agonist 24
CC(C)CN(C(=O)c1ccc(Br)o1)C1CCS(=O)(=O)C1 (centres undefined)	none
CCS(=O)(=O)NCCc1cc2c(OC)ccc(OC)c2[nH]c1=O	none
CC(C)n1c(=O)c2ccccc2n1Cc1cn(-c2ccc(Cl)cc2)nn1	none (no result: MC4R antag cAMP, MC4R ag barr, B2AR ag)
O=C(NC(=S)Nc1ccccc1N1CCCC1)c1ccc(F)cc1	none
CCCn1c(SCC(=O)N(CC)c2c(N)n(Cc3ccccc3)c(=O)[nH]c2=O)nnc1-c1ccncc1	none
Cc1nc2c(ccc3nc(NC(=O)c4ccc5c(c4)OCCO5)sc32)s1	MC4R ag barr 11 | MC4R barr conf inactive | MOR DOR agonist inactive
C[C@H]1CN([C@@H](C)CO)C(=O)CCCn2nncc2CO[C@@H]1CN(C)CC1CC1	none (no result: MC4R antag cAMP, HTR2A ag, MC4R ag barr, B2AR ag)
O=C(CCc1ccccc1)NC1CCSC1=O (centres undefined)	none
COc1cccc(Nc2nc(NCC3CCCO3)c3ccccc3n2)c1 (centres undefined)	none
CCC12CCCN3CCC4(C(=C(C(=O)OC)C1)Nc1ccccc14)C32 (centres undefined)	MC4R ag barr 10.4 | MC4R barr conf inactive | MOR DOR agonist inactive
O=C(NCc1ccccc1)C1c2ccccc2OCC(=O)N1CC(F)(F)F (centres undefined)	none (no result: MC4R antag cAMP, MC4R ag barr, B2AR ag)
Cc1ccc(NC(=O)COC(=O)CN2C(=O)NC3(CCCC3)C2=O)cc1Cl	none
O=c1[nH]cc(CCCc2ccccc2)c(=O)[nH]1	none (no result: B2AR ag)
COc1ccc(S(=O)(=O)N2CCOC2CNC(=O)C(=O)NCc2ccccc2Cl)cc1 (centres undefined)	none
Cc1ccc2c(c1)C1CN(C)CCC1N2S(=O)(=O)c1cc(C(F)(F)F)ccc1Cl (centres undefined)	none
C[C@H](CO)N1C[C@H](C)[C@@H](CN(C)C(=O)Nc2ccc3c(c2)OCO3)OCc2cn(nn2)CCCC1=O	none (no result: MC4R antag cAMP, HTR2A ag, MC4R ag barr, B2AR ag)
